Key:
[1] = species: Cavia porcellus; assay: Selectivity for sigma 2 receptor over sigma 1 receptor in guinea pig brain membrane; assay type: cell membranes
Method in brief: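 Selectivity is the ratio of sigma1 Ki to sigma2 Ki. Sigma1 Ki came from [3H](+)-pentazocine competition and sigma2 Ki from [3H]DTG competition with (+)-pentazocine mask, both in male guinea pig brain membranes.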

[2] = Displacement of [3H]DTG from sigma 2 receptor in guinea pig brain membrane; assay type: cell membranes, Cavia porcellus
Method in brief: (§1)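 Male guinea pig brain membranes (0.25 mg protein) were incubated with 3.0 nM [3H]DTG plus 200 nM (+)-pentazocine as sigma1 mask. Buffer was 50 mM Tris-HCl, pH 8.0, and incubation was 120 min at 25 °C. DTG (100 µM) defined nonspecific binding. Ten log-spaced test concentrations were used. Filters were PEI-soaked GF/B, read by scintillation counting. Ki given as mean ± SEM, n = 3–5.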

[3] = biological target: T1, Sigma non-opioid intracellular receptor 1 (Cavia porcellus, UniProt Q60492); assay: Displacement of [3H](+)-pentazocine from sigma 1 receptor in guinea pig brain membrane; assay type: cell membranes
Method in brief: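 Male guinea pig brain membranes (0.25 mg protein) were incubated with 1.0 nM [3H](+)-pentazocine in 50 mM Tris-HCl (pH 7.4, 25 °C) for 150 min at 37°C. Haloperidol (1.0 µM) defined nonspecific binding. Ten log-spaced test concentrations were used, in water with 0.1% HOAc/1.0% EtOH. Bound radioactivity was collected on PEI-soaked GF/B filters and counted by scintillation.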

[4] = biological target: T1, Sigma non-opioid intracellular receptor 1; assay: Displacement of [3H](+)-pentazocine from sigma 1 receptor in guinea pig brain membrane at pH 8.0 at 25 degC; assay type: cell membranes
Method in brief: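 This alternative sigma1 regimen used guinea pig brain membranes with 3.0 nM [3H](+)-pentazocine in pH 8.0 buffer. Incubation was 120 min at 25 °C. Nonspecific binding was defined with 10 µM (+)-pentazocine. Bound ligand was separated by filtration and counted by scintillation.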

[5] = Displacement of [3H]DTG from sigma 2 receptor in guinea pig brain membrane at pH 8.0 at 25 degC; assay type: cell membranes, Cavia porcellus; method in brief: as §1

T1 sequence (Q60492 whole entry): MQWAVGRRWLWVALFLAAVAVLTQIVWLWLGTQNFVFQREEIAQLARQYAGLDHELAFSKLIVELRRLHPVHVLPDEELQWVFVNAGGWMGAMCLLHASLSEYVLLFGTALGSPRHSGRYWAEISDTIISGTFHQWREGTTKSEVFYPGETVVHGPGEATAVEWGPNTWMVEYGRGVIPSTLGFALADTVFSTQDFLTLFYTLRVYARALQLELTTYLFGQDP

Ratio Ki [1] | Ki [2] [nM] | Ki [3] [nM] | IC50 [4] [nM] | IC50 [5] [nM] | SMILES
0.2 | 4620 | 880 |  |  | COc1ccc(CCNCCCCNC(=O)c2cc(Br)cc(OC)c2OC)cc1OC
44 | 32.6 | 1430 |  |  | COc1cc(Br)cc(C(=O)NCCCCN2CCc3cc4c(cc3C2)OCCCO4)c1OC
 | 2.7 |  | 1890 | 3 | COc1cc2c(cc1OC)CN(CCCCNC(=O)c1cc(Br)cc(OC)c1OC)CC2
4 | 20.7 | 82.2 |  |  | COc1cc(Br)cc(C(=O)NCCCCN2CCc3cc4c(cc3C2)OCO4)c1OC
16 | 21.7 | 338 |  |  | COc1cc(Br)cc(C(=O)NCCCCN2CCc3cc4c(cc3C2)OCCO4)c1OC

Source: ChEMBL document CHEMBL1139166, “Synthesis and in vitro evaluation of tetrahydroisoquinolinyl benzamides as ligands for sigma receptors” (Bioorg Med Chem Lett, 2007)
